From ChEMBL document CHEMBL3576868 (J Med Chem, 2015)
Positions count from the first letter of the chain named. Calls of active or inactive are those of the source. The rule behind the calls is not given here.

Columns and labels:
[1] = target: Beta-hexosaminidase subunit alpha (Homo sapiens, UniProt P06865, G269S); assay: Inhibition of HexA alpha G269S mutant in ATSD patient fibroblasts using MUG substrate incubated for 1 to 2 hrs at pH 4.5 by spectrofluorometry
[2] = target: T1, Dihydrofolate reductase (Homo sapiens) (UniProt P00374); assay: Inhibition of human DHFR
T1 sequence (whole entry): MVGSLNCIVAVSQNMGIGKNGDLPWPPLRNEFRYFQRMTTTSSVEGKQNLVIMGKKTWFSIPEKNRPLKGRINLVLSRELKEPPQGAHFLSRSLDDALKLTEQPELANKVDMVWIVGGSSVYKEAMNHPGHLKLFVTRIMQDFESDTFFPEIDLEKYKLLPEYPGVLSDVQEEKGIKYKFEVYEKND

[3] = Toxicity against ATSD patient fibroblasts assessed as reduction in beta-galactosidase activity at >200 uM; assay type: cell-based; settings: human, fibroblast
[4] = tested on: T2, Beta-hexosaminidase subunit alpha (Homo sapiens), P06865 [G269S]; assay: Chaperoning efficacy at HexA alpha G269S mutant in ATSD patient fibroblasts assessed as maximum increase in enzyme activity using MUGS substrate incubated for 1 to 2 hrs by spectrofluorometry relative to control
T2 sequence (whole entry): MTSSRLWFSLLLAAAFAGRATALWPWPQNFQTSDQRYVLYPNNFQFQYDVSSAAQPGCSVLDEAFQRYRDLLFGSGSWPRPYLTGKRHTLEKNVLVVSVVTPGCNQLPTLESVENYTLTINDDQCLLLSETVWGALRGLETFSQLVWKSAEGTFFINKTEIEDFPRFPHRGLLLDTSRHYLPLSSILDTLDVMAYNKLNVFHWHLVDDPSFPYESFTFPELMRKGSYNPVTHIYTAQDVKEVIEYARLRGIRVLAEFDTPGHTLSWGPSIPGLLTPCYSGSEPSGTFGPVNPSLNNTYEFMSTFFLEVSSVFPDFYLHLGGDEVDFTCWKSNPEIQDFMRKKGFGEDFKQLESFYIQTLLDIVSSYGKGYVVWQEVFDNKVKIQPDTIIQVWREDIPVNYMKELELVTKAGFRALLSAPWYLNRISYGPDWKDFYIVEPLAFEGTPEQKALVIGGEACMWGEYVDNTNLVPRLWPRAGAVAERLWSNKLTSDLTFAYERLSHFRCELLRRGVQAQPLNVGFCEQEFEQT
Outline: (§1)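 G269S-homozygous ATSD patient fibroblasts plated at 70−90% confluence and treated 5 days with serially diluted compound in DMEM/10% FBS, DMSO held at 1%. After PBS washes, cells were lysed in McIlvaine buffer pH 4.5 with 0.4% Triton X-100 and 0.025% HSA at 4 °C for 30 min. Lysate was incubated with MUGS (1.6 mM) at 37 °C for 1−2 h and stopped with 0.1 M MAP pH 10.5. Fluorescence read at Ex 365/Em 450 nm. Activity expressed relative to mock (1% DMSO) cells; triplicates.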

[5] = Toxicity against ATSD patient fibroblasts assessed as reduction in beta-galactosidase activity at >400 uM; assay type: cell-based; set-up: scale not given: the % may be the effect or the level left; settings: human, fibroblast
[6] = tested on: T2, Beta-hexosaminidase subunit alpha (Homo sapiens), P06865 [G269S]; assay: Chaperoning efficacy at HexA alpha G269S mutant in ATSD patient fibroblasts assessed as maximum increase in enzyme activity using MUGS substrate incubated for 1 to 2 hrs by spectrofluorometry relative to pyrimethamine
[7] = Toxicity against ATSD patient fibroblasts assessed as reduction in beta-galactosidase activity at; assay type: cell-based; settings: human, fibroblast
[8] = tested on: T2, Beta-hexosaminidase subunit alpha (Homo sapiens), P06865 [G269S]; assay: Chaperoning efficacy at HexA alpha G269S mutant in ATSD patient fibroblasts assessed as drug level causing maximum increase in enzyme activity using MUGS substrate incubated for 1 to 2 hrs by spectrofluorometry relative to control
Outline: as §1

[9] = target: T3, Beta-N-acetyl-D-hexosaminidase-A/B (Homo sapiens, UniProt P07686+P06865); assay: Inhibition of human placental HexA using pNPGlcNAc substrate
T3 sequence (P07686 whole entry): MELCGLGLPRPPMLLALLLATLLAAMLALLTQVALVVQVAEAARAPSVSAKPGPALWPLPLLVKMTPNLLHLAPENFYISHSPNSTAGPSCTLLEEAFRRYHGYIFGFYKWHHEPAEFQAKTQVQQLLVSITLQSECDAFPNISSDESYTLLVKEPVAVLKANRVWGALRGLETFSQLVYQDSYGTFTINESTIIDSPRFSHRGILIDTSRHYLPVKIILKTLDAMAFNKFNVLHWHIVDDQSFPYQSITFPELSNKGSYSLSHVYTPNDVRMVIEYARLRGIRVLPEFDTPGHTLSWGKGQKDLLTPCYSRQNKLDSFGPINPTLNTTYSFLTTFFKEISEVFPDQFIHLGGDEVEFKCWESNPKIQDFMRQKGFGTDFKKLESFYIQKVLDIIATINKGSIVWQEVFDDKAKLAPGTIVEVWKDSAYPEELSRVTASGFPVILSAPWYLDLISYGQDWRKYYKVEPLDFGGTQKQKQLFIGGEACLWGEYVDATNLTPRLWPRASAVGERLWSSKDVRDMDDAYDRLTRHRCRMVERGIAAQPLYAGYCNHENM
T3 sequence (P06865 whole entry): T2 sequence (whole entry) with S269G

[10] = target: Signal transducer and activator of transcription 3 (Homo sapiens) (UniProt P40763); assay: Inhibition of STAT3 phosphorylation at 100 uM
Chain of Signal transducer and activator of transcription 3 (Homo sapiens) (P40763 whole entry): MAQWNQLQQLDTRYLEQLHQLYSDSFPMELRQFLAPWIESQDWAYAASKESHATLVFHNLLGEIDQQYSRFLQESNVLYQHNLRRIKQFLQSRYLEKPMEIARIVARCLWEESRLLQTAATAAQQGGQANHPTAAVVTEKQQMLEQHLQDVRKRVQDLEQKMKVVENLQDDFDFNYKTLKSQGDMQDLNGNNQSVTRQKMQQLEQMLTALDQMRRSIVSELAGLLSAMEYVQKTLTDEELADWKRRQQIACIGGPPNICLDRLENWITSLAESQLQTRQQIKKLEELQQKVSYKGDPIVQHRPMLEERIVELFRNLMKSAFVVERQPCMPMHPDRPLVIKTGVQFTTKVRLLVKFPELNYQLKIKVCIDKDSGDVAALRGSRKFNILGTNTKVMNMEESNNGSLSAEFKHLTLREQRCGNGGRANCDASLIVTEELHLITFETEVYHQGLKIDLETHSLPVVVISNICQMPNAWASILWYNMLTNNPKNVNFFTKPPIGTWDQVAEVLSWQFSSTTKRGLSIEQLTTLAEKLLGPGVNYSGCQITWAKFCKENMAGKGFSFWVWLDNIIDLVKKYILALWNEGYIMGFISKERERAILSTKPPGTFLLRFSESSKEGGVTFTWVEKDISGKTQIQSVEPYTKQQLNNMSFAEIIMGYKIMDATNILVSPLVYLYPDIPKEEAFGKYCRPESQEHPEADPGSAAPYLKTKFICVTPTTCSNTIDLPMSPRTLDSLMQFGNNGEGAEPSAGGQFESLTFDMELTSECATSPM

fold change (FC) [4]	Activity [8]	IC50 [9]	SMILES	Activity [5]	also measured
2.7			CCc1nc(N)nc(N)c1-c1ccccc1	Non-toxic	IC50 [1]: 27 µM; inhibition [2]: Active; Activity [3]: Toxic; Activity [6]: 30%
2.9	100 µM		CCc1nc(N)nc(N)c1-c1cccc(C)c1	> 60%	Activity [6]: 30%
		180 µM	NCc1nc(N)nc(N)c1-c1ccc(Cl)cc1		
1.5			CCCc1nc(N)nc(N)c1-c1ccc(Cl)cc1		
2.1	30 µM		CCc1nc(N)nc(N)c1-c1ccc(Cl)cc1 [PYRIMETHAMINE]	> 60%	Activity [7]: Toxic; inhibition [10]: Active; inhibition [2]: Active
		> 400 µM	CCc1nc(N)ncc1-c1ccc(C(F)(F)F)cc1		
		> 940 µM	CCc1ncncc1-c1ccc(C(F)(F)F)cc1		
		> 410 µM	CC(C)c1nc(N)nc(N)c1-c1ccc(Cl)cc1		
2.5	100 µM		CCc1nc(N)nc(N)c1-c1cc(C)cc(C)c1	> 60%	Activity [6]: 30%
2.2	30 µM		CCc1nc(N)nc(N)c1-c1ccc(C(F)(F)F)cc1	> 60%	Activity [7]: Toxic
		> 400 µM	CCc1nc(N)ncc1-c1ccc(Cl)cc1		
		> 560 µM	Cc1nc(N)nc(N)c1-c1ccc(Cl)cc1		
		> 2100 µM	CCc1nc(N)[nH]c(=O)c1-c1ccc(Cl)cc1		
2.3	100 µM	43 µM	CCc1nc(N)nc(N)c1-c1ccccc1C	> 60%	Activity [6]: 30%
		> 1400 µM	CCCCc1nc(N)nc(N)c1-c1ccc(Cl)cc1		

SMILES	fold change (FC) [4]	Activity [8]	IC50 [9]	Activity [5]	also measured
CCc1nc(N)nc(N)c1-c1ccc(C)cc1	1.7	30 µM	40 µM	> 60%	Activity [7]: Toxic
CCc1nc(N)nc(N)c1-c1ccc(OC)cc1	2	30 µM	18 µM	> 60%	Activity [7]: Toxic
